Assay results from different studies.
Protocols differ between the studies behind these lines.
Target: cAMP-dependent protein kinase catalytic subunit alpha (PRKACA, Homo sapiens, UniProt P17612)

Compound	test	conditions	quantity	value
N[C@@H]1CCN(c2nccc(-c3cnn4ncccc34)n2)C1	cell-free assay	1 µM	remaining signal	96%
COc1cc(Cl)c(C(=O)N[C@@H](CN[C@H]2CC[C@@H](N)CC2)Cc2ccc(C#N)cc2)cc1-c1ccc(CN[C@H](C)c2ccc(C)cc2)o1	enzyme activity, inhibitor	1 µM	remaining activity	106%
COc1ccnn2ncc(-c3ccnc(N(C)C)n3)c12	cell-free assay	1 µM	remaining signal	100%
Cc1ccc(C(=O)NCc2ccsc2)cc1C#Cc1cn(C(C)C)c2ncnc(N)c12	enzyme activity, inhibitor	1 µM	activity vs control	103%
Cc1sc(C(=O)NC2COC2)cc1-n1cc(NC(=O)Nc2c(F)cccc2Cl)cn1	enzyme activity, inhibitor	10 µM	remaining activity	94.5%
CS(=O)(=O)Nc1cccc(-c2csc(NC(=O)CSc3nc4nccnc4c(=O)n3CCc3ccccc3)n2)c1	enzyme activity, inhibitor	10 µM	inhibition	5%
O=C(Nc1cnn(-c2csc(C(=O)NC3COC3)c2)c1)Nc1c(F)cccc1Cl	enzyme activity, inhibitor	5 µM	remaining activity	108%
Cn1c2c(c3ccc(Cl)c(Cl)c31)C(C#N)C(C)(C)NC2=O (stereo not drawn)	thermal stability, DSF	10 µM	ΔTm	0.4 °C
CCN(CC)CCNC(=O)c1c(C)[nH]c(/C=C2\C(=O)Nc3ccc(F)cc32)c1C	enzyme activity, inhibitor	10 µM	inhibition	59%
Cc1ccc(NC(=O)c2ccc(C)c(C(F)(F)F)c2)cc1C#Cc1nn(C2CCC(O)CC2)c2ncnc(N)c12 (stereo not drawn)	cell-free assay, inhibitor	10 µM	remaining signal	60%
Cc1cc(-n2nc(Cc3cc(F)cc(C(F)(F)F)c3)nc2C)ccc1C(N)=O	cell-free assay, competition with immobilised ligand	1 µM	remaining binding	100%
CN(c1ncccc1CNc1nc(Nc2ccc3c(c2)CC(=O)N3)ncc1C(F)(F)F)S(C)(=O)=O	enzyme activity, inhibitor	1 µM	inhibition	78.4%
CS(=O)(=O)N1CCCC(NC(=O)[C@H](CCC2CCCCC2)NC(=O)c2ccc(CNC(=O)c3cnc4ccccn34)cc2)C1 (stereo partly drawn)	cell-free assay, competition with immobilised ligand	0.1 µM	remaining binding	100%
Oc1cccc(-c2nc(N3CCOCC3)c3oc4ncccc4c3n2)c1	enzyme activity, inhibitor	10 µM	remaining activity	100%
COc1cc2ncnc(Nc3ccc(Oc4ccccc4)c(C)c3C)c2cc1OC	enzyme activity, inhibitor	1 µM	inhibition	4%
CCOc1cc(-c2nncn2C)ccc1Nc1ncc2cc(C)nc(NCC(C)(C)C)c2n1	enzyme activity, inhibitor, FRET	1 µM	inhibition	< 15%
O=C(Nc1cccnn1)N1CCC(=Cc2cccc(Oc3ccc(C(F)(F)F)cn3)c2)CC1	cell-free assay, competition with immobilised ligand	1 µM	remaining binding	100%
CNc1cccc2cc(C(=O)Nc3ccc(C(=O)O)cc3)c(=O)[nH]c12	enzyme activity, inhibitor	10 µM	inhibition	-8.1%
Cc1ccc(Nc2nccc(N(C)c3ccc4c(C)n(C)nc4c3)n2)cc1S(N)(=O)=O	enzyme activity, inhibitor	10 µM	inhibition	19%
Cn1c2c(c3ccccc31)C(C#N)C(C)(C)NC2=O (stereo not drawn)	thermal stability, DSF	10 µM	ΔTm	0.2 °C
O=C(NCCCC1CCCCC1)c1ccc(CNC(=O)c2cnn(-c3ccccc3)c2C(F)(F)F)cc1	cell-free assay, competition with immobilised ligand	0.1 µM	remaining binding	100%

Compound	test	conditions	quantity	value
Cn1c2c(c3ccc(Cl)c(Cl)c31)C(C#N)C1(CCOCC1)NC2=O (stereo not drawn)	thermal stability, DSF	10 µM	ΔTm	0.1 °C
CN(C)C1CCN(CC#Cc2nn(C3CCCC3)c3nc(NCc4ccccc4)ncc23)C1 (stereo not drawn)	enzyme activity, inhibitor, FRET	1 µM	inhibition	6%
Cc1cc(NC(=O)c2cccc3cc(-c4cccc5[nH]nc(N)c45)ccc23)ccc1F	enzyme activity, inhibitor	0.1 µM	activity vs control	100%
Cn1c2c(Cl)c(Cl)ccc2c2cc[nH]c(=O)c21	thermal stability, DSF	10 µM	ΔTm	0.8 °C
Cc1ccc(NC(=O)c2ccc(CN3CCN(C)CC3)cc2)cc1Nc1nccc(-c2cccnc2)n1	enzyme activity, inhibitor	0.5 µM	activity vs control	95.4%
Cn1cnc(Br)c1C1=CN(c2ncnc3[nH]cnc23)CCS1	enzyme activity, inhibitor, radiometric	50 nM	inhibition	21.5%
COc1cc(Nc2cnc(C#N)c(O[C@H](C)CN(C)C)n2)ncc1-c1cnn(C)c1	enzyme activity, inhibitor, radiometric	1 µM	remaining activity	104%
N#CCCc1ccc2c(c1)-c1[nH]c3ccc([N+](=O)[O-])cc3c1CC(=O)N2	cell-free assay	0.5 µM	remaining signal	87.6%
Cc1cnc(NC2CCOCC2)nc1-n1cnc(C(=O)NC(CN)c2cc(F)cc(Cl)c2)c1 (stereo not drawn)	enzyme activity, inhibitor, radiometric	1 µM	remaining activity	45%
FC(F)(F)Oc1cccc(-c2cnc3ccc(-c4ccncc4)nn23)c1	enzyme activity, inhibitor, radiometric	1 µM	activity vs control	95%
NS(=O)(=O)c1cc(NC(=O)Cc2ccccc2)ccc1Oc1cccc(Cl)c1	cell-free assay, competition with immobilised ligand	1 µM	remaining binding	94%
CC(C)(O)[C@H]1CC[C@H](Nc2ccc3ncc(-c4cccc(C(F)(F)F)c4)n3n2)CC1	enzyme activity, inhibitor	1 µM	remaining activity	99.4%
CC(C)(C)c1nc(-c2cccc(NS(=O)(=O)c3c(F)cccc3F)c2F)c(-c2ccnc(N)n2)s1	enzyme activity, inhibitor, radiometric	1 µM	remaining activity	95%
CCCCN(CCCC)C(=O)CN1C[C@H](c2cc(OC)c3c(c2)OCO3)[C@@H](C(=O)O)[C@@H]1CC(C)(C)CCC	cell-free assay, competition with immobilised ligand	1 µM	remaining binding	100%
Nc1nc(Nc2ccccc2)sc1C(=O)c1c(F)cccc1F	enzyme activity, inhibitor	10 µM	remaining activity	90%
Cn1c2c(c3ccc(Cl)c(Cl)c31)C(C#N)C1(CCCC1)NC2=O (stereo not drawn)	thermal stability, DSF	10 µM	ΔTm	-0.6 °C
CN(C)CCCn1cc(C2=C(c3c[nH]c4ccccc34)C(=O)NC2=O)c2ccccc21	cell-free assay	0.5 µM	remaining signal	72%
CCCOc1ccc([C@H]2[C@H](C(=O)O)[C@@H](c3ccc4c(c3)OCO4)CN2CC(=O)Nc2c(CC)cccc2CC)cc1	cell-free assay, competition with immobilised ligand	1 µM	remaining binding	100%
COc1cc2ncnc(Nc3ccc(F)c(Cl)c3)c2cc1OCCCN1CCOCC1	cell-free assay	0.5 µM	remaining signal	96.3%
Cc1cc(NC(=O)c2cccc(S(F)(F)(F)(F)F)c2)cc(-n2ccn3nc(-c4cccnc4)cc23)c1	cell-free assay, competition with immobilised ligand	1 µM	remaining binding	100%
CCCOc1ccc(OC)c(F)c1C(=O)c1ccc(C(=O)N[C@@H]2CNC[C@H]2NC(=O)c2ccc3[nH]ncc3c2)cc1	enzyme activity, inhibitor	10 µM	remaining activity	1%
